High-throughput results: PubChem, several laboratories
thrombin 1536 = human alpha-thrombin inhibitors, primary screen, counter-screen for coagulation protease inhibitor project, biochemical, 1536-well, fluorogenic AMC substrate; 220,000 compounds, 0.26% hits; inhibition, % at 5 µM; Prothrombin (Homo sapiens), P00734; Boc-VPR-AMC fluorogenic substrate cleavage;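 active means inhibition at or above 40%; inactive means inhibition below 40%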;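 further: 0% = enzyme with no compound and 100% = wells without enzyme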
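Test system: human alpha-thrombin; medium: pH 7.5 Tris-saline with Tween 20; times: reaction at room temperature; signal: AMC fluorescence at 355 nm excitation and 460 nm emission; also added: Boc-VPR-AMC substrate, 15 µM final; dosing: one concentration per compound, 5 µM, with 0.2% DMSO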
PERK inh = block of dimerizer-induced PERK translation repression, primary screen, PERK inhibitor project, CHO PERK-DD cells, SEAP luminescence, HTS; Eukaryotic translation initiation factor 2-alpha kinase 3 (Homo sapiens), Q9NZJ5; CHO PERK-DD fusion, SEAP luminescence translation reporter; inhibition, % at 5.6 µM; 220,000 compounds, 0.17% hits; AID 1416, 2008;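 active means inhibition above the mean inhibition of all tested compounds plus 3 SD, set separately per screening campaign, cut at about 2.9% in these data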;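 further: PERK kinase domain activated by AP20187 dimerizer at 100 nM; 0% = DMSO with dimerizer and 100% = rapamycin at 8.4 µM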
Target sequence (Q9NZJ5 whole entry, looked up, the tested form may be a part): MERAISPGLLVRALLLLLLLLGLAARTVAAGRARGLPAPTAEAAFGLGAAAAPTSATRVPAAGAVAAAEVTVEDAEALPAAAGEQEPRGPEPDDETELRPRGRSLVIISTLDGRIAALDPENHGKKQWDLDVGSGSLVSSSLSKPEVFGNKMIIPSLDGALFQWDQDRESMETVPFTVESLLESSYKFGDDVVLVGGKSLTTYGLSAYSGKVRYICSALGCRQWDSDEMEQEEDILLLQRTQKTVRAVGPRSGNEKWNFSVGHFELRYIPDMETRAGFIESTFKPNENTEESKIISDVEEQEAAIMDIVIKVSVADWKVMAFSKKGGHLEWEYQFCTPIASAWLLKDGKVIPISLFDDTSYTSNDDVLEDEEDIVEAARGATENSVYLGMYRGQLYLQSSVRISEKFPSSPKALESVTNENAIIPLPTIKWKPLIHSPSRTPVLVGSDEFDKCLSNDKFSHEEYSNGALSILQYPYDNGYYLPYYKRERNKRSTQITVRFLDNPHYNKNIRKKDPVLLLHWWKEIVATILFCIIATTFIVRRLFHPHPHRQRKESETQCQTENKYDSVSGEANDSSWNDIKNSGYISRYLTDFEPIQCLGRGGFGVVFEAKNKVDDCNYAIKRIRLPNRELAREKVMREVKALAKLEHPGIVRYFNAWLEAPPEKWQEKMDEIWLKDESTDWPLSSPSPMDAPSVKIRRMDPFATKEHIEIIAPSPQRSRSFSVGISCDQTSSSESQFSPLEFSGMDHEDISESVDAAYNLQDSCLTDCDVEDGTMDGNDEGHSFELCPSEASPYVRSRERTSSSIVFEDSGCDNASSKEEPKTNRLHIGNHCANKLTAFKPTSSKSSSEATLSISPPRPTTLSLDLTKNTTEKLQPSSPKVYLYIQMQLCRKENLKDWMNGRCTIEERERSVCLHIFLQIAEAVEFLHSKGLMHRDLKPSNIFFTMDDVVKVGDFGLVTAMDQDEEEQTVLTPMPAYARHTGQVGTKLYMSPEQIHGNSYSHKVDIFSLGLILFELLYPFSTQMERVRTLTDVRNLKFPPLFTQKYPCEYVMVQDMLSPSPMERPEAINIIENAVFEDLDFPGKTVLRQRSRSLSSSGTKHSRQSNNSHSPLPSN
FXIa inh = human FXIa protease inhibitors, primary screen, biochemical, 1536-well. purified FXIa, Boc-Glu-Ala-Arg-AMC fluorogenic substrate. Coagulation factor XI (Homo sapiens), P03951. inhibition, % at 5 µM. 220,000 compounds, 0.14% hits;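 active means inhibition of at least 40%; inactive means inhibition below 40%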;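 further: fluorescence of freed AMC excited at 355 nm; 0% = enzyme without compound and 100% = no enzyme blank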
Furin inh = human furin inhibitors, primary screen, biochemical, fluorescence intensity; 220,000 compounds, 0.061% hits; P09958; purified furin, fluorogenic substrate cleavage; inhibition, % at 20 µM or 30 µM; in the data active means inhibition above about 25%
KLK5 inh = human KLK5 protease inhibitors, primary screen, biochemical, 1536-well. inhibition, % at 5 µM. 210,000 compounds, 0.59% hits. Kallikrein-5 (Homo sapiens), Q9Y337. recombinant hK5, fluorogenic AMC substrate cleavage;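 active means inhibition of 40% or more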;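 further: 0% = enzyme controls without compound and 100% = no-enzyme blanks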
FXIIa inh 1536 = human FXIIa protease inhibitors, primary screen, biochemical, 1536-well; purified FXIIa, Boc-QGR-AMC fluorogenic substrate, 2 h; 220,000 compounds, 0.3% hits; inhibition, % at 5 µM; AID 800, 2007; Coagulation factor XII (Homo sapiens), P00748; in the data active means inhibition above about 40%;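 further: 0% = enzyme with no compound and 100% = blank without enzyme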
Active calls of the source: *; . = no result shown. Hits are enriched below; roughly 1.2% of the tested compounds scored in any of these assays.

SMILES	thrombin 1536	PERK inh	FXIa inh	Furin inh	KLK5 inh	FXIIa inh 1536
O=C(CCC(=O)c1ccccc1)NCc1ccccc1	1	2	4	-3	14	17
Cc1ccc(Cn2c(O)c(N=NC(=S)Nc3ccccc3F)c3cc(S(=O)(=O)N4CCOCC4)ccc32)cc1	2	-1	50*	-1	95*	37
CS(=O)(=O)Nc1cccc(C(=O)CC2(O)C(=O)Nc3ccc(Br)cc32)c1 (stereo not given)	60*	1	23	-8	73*	23
COc1ccc(C2N3CC4(C)CN2CC(C)(C3)C4=O)cc1OC (stereo not given)	17	1	16	-32	61*	32
CCCCCc1nnc(NC(=O)OCCC)s1	-6	0	-12	-19	-6	0
COc1cccc(CN2CCN(c3nc4nonc4nc3N3CCCCC3)CC2=O)c1	-1	-1	4	0	7	9
S=c1nc(-c2ccc(Br)cc2)[nH]c2ccccc12	1	3.0*	10	-16	1	9
CC(OCC(O)CN(C)Cc1nc2ccccc2c(=O)[nH]1)c1ccc(Cl)cc1 (stereo not given)	8	0	-1	-32	-1	3
CCCn1c(SCC(=O)c2ccc3c(c2)NC(=O)CO3)nc2ccccc21	-5	0	-2	-3	-7	2
O=c1[nH]nc(Cc2ccc(Cl)cc2Cl)c2ccccc12	0	-1	3	-24	3	-5
O=C(N/N=C/c1cccc([N+](=O)[O-])c1)C1COc2ccccc2O1 (stereo not given)	4	-1	11	-7	-14	9
CCCOc1ccc(OCCNC2CCCC2)cc1	23	0	38	-17	74*	9
ClCC1CSC(=NC23CC4CC(CC(C4)C2)C3)O1 (stereo not given)	-5	2	-6	-27	2	7
Nc1nnc(CCOc2ccc(Cl)cc2)s1	24	-1	16	-14	44*	21
O=C(O)c1ccc(/C=C2\SC(=S)N(Nc3ccccc3)C2=O)cc1	19	2	49*	14	29	41*
c1cc(CNC2=NCCCCC2)ccn1	11	1	4	-15	65*	26
Cc1cccc(N2N=C(C(=O)N3CC(=O)Nc4ccccc43)CCC2=O)c1	22	0	33	0	34	44*
C/C(=N/NC(=O)CNS(=O)(=O)c1ccc(C)cc1)c1cccc([N+](=O)[O-])c1	.	0	-2	0	-7	-1
COC(=O)c1nc(-c2ccccc2)n[nH]1	4	-1	1	-15	-2	11
Cn1c(CNC(=O)Nc2ccccc2Cl)nnc1SCc1ccccc1	25	-1	18	-11	43*	17
CCN1CCN(C(=O)CN2C(=O)c3cccc4cccc2c34)CC1	1	0	5	-20	4	13
Cc1nn(CC(=O)O)c(C)c1N	1	0	1	-15	2	11
O=C(O)C1CCN(C(=O)NC2CCCCC2)CC1	-2	2.9*	-8	-5	0	-1
COc1ccc(Cn2nnnc2C(c2cc(OC)ccc2OC)N2CCC(C(N)=O)CC2)cc1 (stereo not given)	37	0	15	-4	70*	23
CCOC(=O)CN1CC23C=CC(O2)C(C(=O)Nc2ccc4c(c2)OCO4)C3C1=O (stereo not given)	-3	1	2	-34	1	9
SMILES	thrombin 1536	PERK inh	FXIa inh	Furin inh	KLK5 inh	FXIIa inh 1536
Cc1c2cnn(-c3ccccc3)c(=O)c2c(C)n1CCCC(=O)NCCN1CCN(C)CC1	0	3.7*	-1	-19	-1	11
CC(CCCC(C)(C)O)NCc1cn[nH]c1-c1ccc2c(c1)OCO2 (stereo not given)	-3	0	-2	-13	.	0
Cc1ccc(S(=O)(=O)NC(CC(C)C)C(=O)NCc2ccco2)cc1 (stereo not given)	6	0	3	-18	45*	6
CCOC(=O)CSc1nnnn1-c1cccc2ccccc12	19	-1	14	-13	57*	3
CCc1ccc(/C=C2/C(=O)N(C)C(=S)N2CC(=O)OC)s1	8	1	1	3	-21	12
CC(C)(C)C1CCC(OCC(O)CN2CCN(Cc3ccccc3)CC2)CC1 (stereo not given)	-7	0	3	-7	-6	13
Cc1cc(C(=O)NCC23CC4CC(CC(C4)C2)C3)c(C)o1	-3	0	-4	1	0	6
Cc1cccc(NC2SC(=O)N(c3ccccc3)C2=O)c1 (stereo not given)	29	0	9	-23	80*	18
COC(=O)c1[nH]c2cc(OC)ccc2c1NC(=O)CCN1CCCCC1	14	1	45*	34*	31	28
CCOC(=O)C1CCCN(c2cc(=O)n(-c3ccccc3Cl)c(=O)[nH]2)C1 (stereo not given)	-8	3.3*	-10	-25	2	4
COc1ccc(NC(=O)CCC(=O)OCc2ccc([N+](=O)[O-])cc2)cc1	0	1	-6	-30	-21	-4
Cc1cccc2sc(NC(=O)C3c4ccccc4Oc4ccccc43)nc12	-2	0	-8	-26	-3	7
O=C(Nc1ccc(Cl)c(C(F)(F)F)c1)N1CCCC(O)C1 (stereo not given)	-3	0	3	24	2	42*
CCOc1ccc(-c2cc(N)n(S(=O)(=O)c3ccc(OC)c(OC)c3)n2)cc1	1	-1	6	-11	2	5
Cn1c(SCC(=O)NCc2cccs2)nnc1-c1cccs1	16	0	10	-8	52*	15
C=CCNc1ncnc2c1ncn2C1OC(CO)C(O)C1O (stereo not given)	-2	3.0*	-3	-28	3	5
C#CCNc1cc(C)nc2ncnn12	104*	0	7	-26	39	15
O=C1CC(N2CCC(c3nc4ccccc4o3)CC2)C(=O)N1Cc1cccs1 (stereo not given)	2	0	7	27*	13	16
CC1(C)N=c2ccc([N+](=O)[O-])c(N)c2=[N+]1[O-]	20	-1	40*	10	22	24
COc1ccc(/C=N/NC(=O)Cc2n[nH]c(=O)[nH]c2=O)cc1	-3	3.0*	-2	-21	-3	3
COc1ccccc1NS(=O)(=O)c1cc(NC(=O)Nc2ccccc2)ccc1N1CCCCC1	19	-1	12	-4	53*	22
